PME-1 inh – PME-1 (human) inhibition | Q9Y570 | recombinant PME-1, FP-Rh probe fluorescence polarization | inhibition, % at 5.9 µM | hit rate 0.53% among 320,000 | AID 2130;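 active means inhibition above the campaign mean of all compounds plus 3 SD, cut at about 26% in these data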;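 further: competitive labeling of PME-1 active site by serine hydrolase directed probe; 0% = PME-1 with DMSO and 100% = wells lacking PME-1 enzyme; inhibitors block probe labeling so polarization falls and inhibition rises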
TCR CD3 inh – human TCR-CD3 binding inhibition; TAMRA-labeled TCR probe fluorescence, biochemical; hit rate 0.37% among 360,000; inhibition, % at 9.4 µM;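 further: recombinant mutant TCR 2C K166C tagged with TAMRA read by polarization; 0% = receptor in buffer alone and 100% = receptor with positive control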
Fam108B inh – Fam108B inhibition, counter-screen for RBBP9 inhibitors | recombinant Fam108B, FP-Rh probe fluorescence polarization | inhibition, % at 9.51 µM | hit rate 0.33% among 300,000 | AID 1947;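 active means inhibition above the screen mean inhibition plus 3 SD, computed separately per campaign, cut at about 18% in these data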;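 further: inhibitors lower polarization as less probe binds the enzyme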
SIAE primary – inhibitors of human sialic acid acetylesterase SIAE | Q9HAT2 | SIAE FP-Rh probe binding, fluorescence polarization | inhibition, % at 9.66 µM | hit rate 0.69% among 370,000 | AID 1053197;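 active means inhibition above a cutoff: mean of compounds within the control limits plus 3 SD of those, cut at about 17% in these data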;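 further: 0% = plate median of compound wells and 100% = probe without SIAE protein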
HTRA1 inhibitor – HTRA1 (human) protease inhibition. Q92743. recombinant HTRA1, FP-rhodamine activity-based probe, fluorescence polarization. inhibition, % at 5.96 µM. hit rate 0.5% among 340,000. AID 504803; in the data active means inhibition above about 36%;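 further: 0% = enzyme with DMSO and 100% = wells lacking enzyme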
Target sequence (Q92743 whole entry, looked up): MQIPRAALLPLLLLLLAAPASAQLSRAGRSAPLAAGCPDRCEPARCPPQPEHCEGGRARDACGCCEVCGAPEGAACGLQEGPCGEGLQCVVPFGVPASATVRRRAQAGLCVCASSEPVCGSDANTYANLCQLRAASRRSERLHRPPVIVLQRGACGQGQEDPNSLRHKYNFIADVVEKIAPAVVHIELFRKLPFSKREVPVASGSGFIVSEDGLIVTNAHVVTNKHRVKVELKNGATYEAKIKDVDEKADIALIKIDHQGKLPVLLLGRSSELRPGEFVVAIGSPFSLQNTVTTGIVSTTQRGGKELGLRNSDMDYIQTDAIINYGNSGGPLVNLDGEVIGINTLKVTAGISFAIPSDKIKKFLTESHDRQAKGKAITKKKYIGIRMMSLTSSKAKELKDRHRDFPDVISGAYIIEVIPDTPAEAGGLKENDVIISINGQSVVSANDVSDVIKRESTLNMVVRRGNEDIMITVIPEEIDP
ABHD4 inh – inhibitors of mouse ABHD4; purified mABHD4, FP-Rh probe fluorescence polarization; inhibition, % at 8.92 µM; hit rate 0.54% among 370,000; AID 720543;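 active means inhibition exceeding the mean over every tested compound plus 3 SD, cut at about 30% in these data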;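 further: 0% = plate median of compound wells and 100% = S159A mutant with DMSO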
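Test system: mouse ABHD4 enzyme, wild type. Reagent: FP-Rh fluorescent activity-based probe, added after compound pre-incubation. Timing: pre-incubation 45 min, probe exposure 60 min, at 25 °C. Technique: FP readout, ex 525 nm / em 598 nm. Benchmarks: high control S159A mutant with DMSO, low control median of compound wells.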
BSA TAMRA ctr – interferes with TAMRA-BSA probe, flagging TCR-CD3 hits; shares compounds with TCR CD3 inh; hit rate 10% among 1,200; inhibition, % at 9.4 µM; TAMRA-labeled BSA probe fluorescence counterscreen; in the data active means inhibition above about 23%;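 further: 0% = buffer low control and 100% = reference high control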
TCR-CD3 inh conf – confirmation of human TCR-CD3 interaction inhibitors; shares compounds with TCR CD3 inh; TAMRA-labeled TCR probe fluorescence binding assay; inhibition, % at 9.4 µM; hit rate 48% among 1,200; AID 652036
An asterisk follows results filed as active; . = no result given; + = active, no number. Hits are enriched below; roughly 1.8% of the tested compounds scored in any of these assays. Unless noted, no stated cut-off is given here; in the data, active means inhibition above about 19%; inactive means the rest.

SMILES	PME-1 inh	TCR CD3 inh	Fam108B inh	SIAE primary	HTRA1 inhibitor	ABHD4 inh	BSA TAMRA ctr	TCR-CD3 inh conf
N[C@@H](Cc1ccc(O)c(O)c1)C(=O)O	.	75*	.	14	18	29	-11	32*
O=C(O)C1=CC[C@@H](c2ccc(Cl)cc2)N(S(=O)(=O)c2ccc(Cl)cc2)[C@H]1c1ccccc1	-5	36*	-4	-5	-42	-10	0	0
CCNC(=S)NNC(=O)c1cccn(Cc2ccc(Cl)cc2Cl)c1=O	-2	20*	-1	4	8	8	2	17
CC(=O)Nc1cccc(NC(=O)COc2ccccc2C)c1	-7	21*	-2	0	8	0	3	0
Cc1nc(Cl)c2c(n1)NC1=C(O2)C(=O)CCC1	10	37*	6	3	17	6	29*	30*
COc1ccccc1C(=O)NNC(=S)NC(=O)c1cc(OC)c(OC)c(OC)c1	-2	19*	-2	1	0	2	-7	9
CC(=O)c1cc(-c2ccc(F)cc2)n(CCC(=O)NC(C)(C)C)c1C	4	20*	1	1	-3	3	2	-2
CCN(CC)c1ccc(/C=c2\sc3nc4ccccc4n3c2=O)c(O)c1	.	28*	.	4	-9	25	28*	21*
CC1SC(=NC(=O)C(C)N2C(=O)c3ccccc3C2=O)NC1=O (configuration not stated)	-2	104*	4	0	8	1	3	0
CC(=O)c1sc2nc(-c3cccs3)ccc2c1N	-12	5	-5	-21	-9	-14	.	.
OCCN1CCN(c2cnc(-c3ccsc3)cn2)CC1	.	38*	.	9	.	4	6	2
Cc1cc(C)cc(OC(C)C(=O)Nc2ccccc2C(=O)NCc2cccnc2)c1 (configuration not stated)	8	8	-1	-1	-13	-4	.	.
Cc1ccc(S(=O)(=O)Oc2cccc(/C=N/n3cnnc3)c2)cc1	2	4	-4	0	1	-1	.	.
Cc1cc(N2CCNC[C@@H]2C)ccc1N1CCN(Cc2ccccc2)[C@H](C)C1	.	8	.	8	.	6	.	.
COc1ccc(C(=O)NC(=S)NNC(=O)c2ccc(O)cc2)cc1[N+](=O)[O-]	-1	28*	2	3	4	13	-2	28*
CC(C)[C@H](NC(=O)c1ccco1)C(=O)OCC(=O)c1ccc2c(c1)NC(=O)CO2	-10	118*	3	1	-6	0	2	3
O=C(Nc1ccc(Cl)c(Cl)c1)c1cccc(S(=O)(=O)NCc2cccnc2)c1	-26	33*	-12	-90	-117	-58	2	10
O=C(NNC(=O)c1ccccc1OCc1ccccc1)c1ccccc1O	.	33*	.	5	29	8	-17	19*
O=c1[nH]c(=S)[nH]c2c1C(c1ccc(Br)cc1)c1c([nH]c(=S)[nH]c1=O)O2	-54	22*	-7	-145	-44	-32	-7	18
C=CCNC(=S)NNC(=O)c1cccn(Cc2ccc(Cl)cc2Cl)c1=O	0	20*	-2	5	10	15	-9	14
Cc1cccc(-c2cccc3c4c([nH]c23)[C@@H]2C[C@H](N(C)C(=S)Nc3ccc(C#N)cc3)[C@H]([C@H](C)O)CN2CC4)c1	.	.	.	9	.	-2	.	.
Cc1ccc2nc(-c3ccccc3N)[nH]c2c1	-1	-3	2	0	-9	1	.	.
COc1cc2ccccc2cc1C(=O)NNC(=O)c1ccccc1O	-4	34*	4	0	27	10	-6	25*
COc1ccc(Cl)cc1C(=O)NNC(=O)COC(=O)c1ccc(Br)o1	.	20*	.	-2	5	0	8	15
COc1ccccc1NS(=O)(=O)c1cccc(NC(=O)Nc2cccc(Cl)c2)c1	-135	36*	-116	-236	-168	-164	8	14
SMILES	PME-1 inh	TCR CD3 inh	Fam108B inh	SIAE primary	HTRA1 inhibitor	ABHD4 inh	BSA TAMRA ctr	TCR-CD3 inh conf
Fc1ccc(C(c2ccc(F)cc2)N2CCN(C/C=C/c3ccccc3)CC2)cc1	-3	6	-5	0	-17	12	.	.
O=C(O)c1ccc(/C=N/O)cc1	2	19*	-1	3	4	1	1	1
C#CCN1CC(N(C)CCOC(=O)c2cc(C)cc(C)c2)CS1(=O)=O (configuration not stated)	.	.	.	2	.	-1	.	.
C/C(=N\NC(=O)c1ccc(NS(=O)(=O)c2cccs2)cc1)c1ccc(O)cc1O	2	19*	11	0	17	4	-12	20*
COc1ccccc1NS(=O)(=O)c1cc(NC(=O)c2ccc(Cl)nc2)ccc1Cl	-62	23*	-31	-140	-76	-77	11	16
O=C(COc1cccc(NC(=O)c2cccc([N+](=O)[O-])c2)c1)c1ccc(F)cc1	10	-1	14	-3	-39	-20	.	.
Cc1c(C(=O)OCC(=O)Nc2cccc(S(N)(=O)=O)c2)oc2c1ccc1ccccc12	-28	25*	-12	-23	-42	-36	3	5
COc1cccc(N2CCN(CC(=O)Nc3ccccc3C(=O)NCCc3ccccc3)CC2)c1	-4	-8	.	-3	-40	7	.	.
O=C(NNC(=S)NC(=O)c1cccs1)c1ccc(NC(=O)c2ccccc2)cc1	-1	15	-1	1	-15	4	.	.
O=C(O)c1cc(N/N=C/c2ccc(-c3ccccc3)cc2)ccc1Cl	.	5	.	-2	11	11	.	.
O=c1[nH]cnc2ccc([N+](=O)[O-])cc12	6	-3	2	5	3	9	.	.
O=C(/C=C/c1cccs1)NC(=S)Nc1ccccc1	0	-7	-9	4	-16	4	.	.
CCN(CC)c1ccc2nc3ccc(N)cc3[n+](-c3ccccc3)c2c1	.	124*	.	-11	22	11	121*	97*
CCCC1C2CN(C(C)C)CC=C2C(C#N)=C(N)C1(C#N)C#N (configuration not stated)	5	11	1	24*	11	13	.	.

Compound activity (PubChem BioAssay)
